Results on 21 compounds are retold here after ChEMBL document CHEMBL3576869 (ACS Med Chem Lett, 2015).

The target in data set [1] is Phosphatidylinositol 4,5-bisphosphate 3-kinase catalytic subunit alpha isoform (Homo sapiens, UniProt P42336). The data set can be described thus: Inhibition of PI3Kalpha (unknown origin) using PIP2/PS as substrate after 1 hr by luciferase-based luminescence assay.
The species named for another data set is Homo sapiens. As to the kind of experiment: Selectivity ratio of IC50 for mTOR (unknown origin) to IC50 for PI3Kalpha (unknown origin).
Data set [2] concerns the target Serine/threonine-protein kinase mTOR (Homo sapiens, UniProt P42345). The data set can be described thus: Inhibition of mTOR (unknown origin) using GFP-4E-BP1 as substrate after 1 hr by TR-FRET assay.
Data set [3] is described as follows: Apparent permeability across apical to basolateral side in human Caco2 cells at 10 uM after 1.5 hrs by LC/MS/MS analysis. The class given is ADME, cell-based. The settings on record: Caco-2. (In general: Caco-2 cells form a polarised layer with tight junctions and transporters.)
A short description of data set [4]: Apparent permeability across basolateral to apical side in human Caco2 cells at 10 uM after 1.5 hrs by LC/MS/MS analysis. The class given is ADME, cell-based. The following applies: Caco-2.
The next data set has as its system A549. As to the kind of experiment: Cytotoxicity against PTEN deletion mutant/PIK3CA mutant-deficient human A549 cells assessed as growth inhibition after 4 days by CellTiter-Glo luminescent cell viability assay. It counts as functional, cell-based. The following applies: A549, 96 h. An outline of the steps:
(§1)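 Proliferation panel of human cancer lines carrying either a PIK3CA mutation or a PTEN deletion, with A549 as the one line carrying neither. Growth inhibition is reported as IC50.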

The nature of data set [5]: Permeability of the compound after 5 hrs by PAMPA. It counts as physicochemical. The settings on record: read-out: permeability. On the technique in general: In PAMPA a lipid-coated filter parts donor from acceptor wells.
A further data set deals with SK-OV-3. The data set can be described thus: Cytotoxicity against human SKOV3 cells harboring PIK3CA mutant assessed as growth inhibition after 4 days by CellTiter-Glo luminescent cell viability assay. The following applies: SK-OV-3, 96 h. The class given is functional, cell-based. An outline of the steps: as §1
For orientation: Cellular ATP, detected with luciferase, serves as a proxy for viable cell number.

Data set [6] is described as follows: Cytotoxicity against human H460 cells harboring PIK3CA mutant assessed as growth inhibition after 4 days by CellTiter-Glo luminescent cell viability assay. The class given is functional, cell-based. The following applies: NCI-H460, 96 h. An outline of the steps: as §1
For data set [7], the target named is T1, Phosphatidylinositol 4,5-bisphosphate 3-kinase catalytic subunit delta isoform (Homo sapiens, UniProt O00329).
T1 sequence (O00329 whole entry): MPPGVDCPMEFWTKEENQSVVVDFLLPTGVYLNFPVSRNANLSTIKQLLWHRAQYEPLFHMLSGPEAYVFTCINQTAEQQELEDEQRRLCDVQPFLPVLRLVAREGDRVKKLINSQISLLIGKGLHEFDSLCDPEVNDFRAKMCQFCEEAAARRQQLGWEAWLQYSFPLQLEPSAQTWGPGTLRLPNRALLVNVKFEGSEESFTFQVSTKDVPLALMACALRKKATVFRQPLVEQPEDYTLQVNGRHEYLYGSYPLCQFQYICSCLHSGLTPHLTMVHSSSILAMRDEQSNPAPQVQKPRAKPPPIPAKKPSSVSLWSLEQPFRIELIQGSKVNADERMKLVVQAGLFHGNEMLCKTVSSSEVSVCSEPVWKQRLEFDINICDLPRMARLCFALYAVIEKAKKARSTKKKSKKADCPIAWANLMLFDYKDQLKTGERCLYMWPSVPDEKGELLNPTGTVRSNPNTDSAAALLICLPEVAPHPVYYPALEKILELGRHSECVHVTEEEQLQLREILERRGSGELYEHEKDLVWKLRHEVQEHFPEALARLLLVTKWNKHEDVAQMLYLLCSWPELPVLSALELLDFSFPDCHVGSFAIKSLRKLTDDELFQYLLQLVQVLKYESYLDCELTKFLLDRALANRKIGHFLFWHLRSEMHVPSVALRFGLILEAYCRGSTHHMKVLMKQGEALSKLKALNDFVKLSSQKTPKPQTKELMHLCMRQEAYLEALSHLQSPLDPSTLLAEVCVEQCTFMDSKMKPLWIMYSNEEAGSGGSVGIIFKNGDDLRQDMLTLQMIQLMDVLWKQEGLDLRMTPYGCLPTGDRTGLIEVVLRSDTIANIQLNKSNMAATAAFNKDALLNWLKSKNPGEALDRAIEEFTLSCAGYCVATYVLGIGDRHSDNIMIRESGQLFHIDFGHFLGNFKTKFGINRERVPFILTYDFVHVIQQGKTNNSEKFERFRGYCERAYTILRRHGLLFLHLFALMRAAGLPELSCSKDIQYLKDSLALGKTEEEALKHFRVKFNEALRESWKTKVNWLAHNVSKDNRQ
As to the kind of experiment: Inhibition of PI3Kdelta (unknown origin) using PIP2/PS as substrate after 1 hr by luciferase-based luminescence assay.

Another data set has as its system NCI-H1975. As to the kind of experiment: Cytotoxicity against human NCI-H1975 cells harboring PIK3CA mutant assessed as growth inhibition after 4 days by CellTiter-Glo luminescent cell viability assay. It counts as functional, cell-based. The settings on record: NCI-H1975, 96 h. The procedure, abridged: as §1
Data set [8] deals with Phosphatidylinositol 4,5-bisphosphate 3-kinase catalytic subunit beta isoform (Homo sapiens, UniProt P42338). As to the kind of experiment: Inhibition of PI3Kbeta (unknown origin) using PIP2/PS as substrate after 1 hr by luciferase-based luminescence assay.
For another data set, the system named is U-87 MG. As to the kind of experiment: Cytotoxicity against human U87MG cells harboring PTEN deletion mutant assessed as growth inhibition after 4 days by CellTiter-Glo luminescent cell viability assay. The settings on record: 96 h. It counts as functional, cell-based, U-87MG ATCC. The procedure, abridged: as §1
Data set [9] has as its target Phosphatidylinositol 4,5-bisphosphate 3-kinase catalytic subunit gamma isoform (Homo sapiens, UniProt P48736). The data set can be described thus: Inhibition of PI3Kgamma (unknown origin) using PIP2/PS as substrate after 1 hr by luciferase-based luminescence assay.
Another data set deals with T47D. The data set can be described thus: Cytotoxicity against human T47D cells harboring PIK3CA mutant assessed as growth inhibition after 4 days by CellTiter-Glo luminescent cell viability assay. It counts as functional, cell-based. The following applies: 96 h. An outline of the steps:
as §1

The nature of data set [10]: Efflux ratio of apparent permeability across basolateral to apical side over apical to basolateral side in human Caco2 cells. It counts as ADME, cell-based. The settings on record: Caco-2.
A short description of data set [11]: Inhibition of PI3K in human T47D cells assessed as inhibition of AKT phosphorylation at Ser 473 after 4 hrs by Western blot analysis. It counts as cell-based.

Sequence of Phosphatidylinositol 4,5-bisphosphate 3-kinase catalytic subunit alpha isoform (P42336 whole entry, canonical isoform): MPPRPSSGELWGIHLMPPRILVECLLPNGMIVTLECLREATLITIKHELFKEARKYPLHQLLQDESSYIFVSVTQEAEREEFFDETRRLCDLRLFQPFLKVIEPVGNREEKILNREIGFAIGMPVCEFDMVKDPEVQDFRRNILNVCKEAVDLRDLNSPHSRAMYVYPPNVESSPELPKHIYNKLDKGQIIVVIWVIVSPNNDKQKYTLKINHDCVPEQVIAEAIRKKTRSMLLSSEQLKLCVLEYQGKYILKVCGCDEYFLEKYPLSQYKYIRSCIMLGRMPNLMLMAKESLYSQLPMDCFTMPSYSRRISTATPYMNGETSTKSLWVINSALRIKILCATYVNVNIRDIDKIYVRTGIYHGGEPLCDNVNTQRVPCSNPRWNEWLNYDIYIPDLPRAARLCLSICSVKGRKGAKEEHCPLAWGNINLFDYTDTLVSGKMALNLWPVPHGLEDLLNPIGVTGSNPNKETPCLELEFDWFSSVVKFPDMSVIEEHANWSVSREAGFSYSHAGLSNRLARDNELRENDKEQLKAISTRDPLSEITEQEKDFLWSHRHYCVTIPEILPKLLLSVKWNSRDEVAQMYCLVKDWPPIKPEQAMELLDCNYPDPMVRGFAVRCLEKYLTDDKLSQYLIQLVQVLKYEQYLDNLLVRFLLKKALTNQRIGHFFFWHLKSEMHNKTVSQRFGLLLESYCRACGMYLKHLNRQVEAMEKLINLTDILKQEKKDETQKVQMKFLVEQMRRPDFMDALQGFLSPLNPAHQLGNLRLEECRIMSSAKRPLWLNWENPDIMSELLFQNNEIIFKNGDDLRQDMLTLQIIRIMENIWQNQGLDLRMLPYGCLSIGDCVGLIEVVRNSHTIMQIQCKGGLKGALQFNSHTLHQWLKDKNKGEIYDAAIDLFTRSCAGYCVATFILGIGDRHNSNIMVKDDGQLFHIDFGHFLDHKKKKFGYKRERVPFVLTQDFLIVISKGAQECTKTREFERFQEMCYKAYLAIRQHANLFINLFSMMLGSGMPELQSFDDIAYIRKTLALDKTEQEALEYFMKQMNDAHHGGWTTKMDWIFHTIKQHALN
Sequence of Phosphatidylinositol 4,5-bisphosphate 3-kinase catalytic subunit beta isoform (P42338 whole entry, canonical isoform): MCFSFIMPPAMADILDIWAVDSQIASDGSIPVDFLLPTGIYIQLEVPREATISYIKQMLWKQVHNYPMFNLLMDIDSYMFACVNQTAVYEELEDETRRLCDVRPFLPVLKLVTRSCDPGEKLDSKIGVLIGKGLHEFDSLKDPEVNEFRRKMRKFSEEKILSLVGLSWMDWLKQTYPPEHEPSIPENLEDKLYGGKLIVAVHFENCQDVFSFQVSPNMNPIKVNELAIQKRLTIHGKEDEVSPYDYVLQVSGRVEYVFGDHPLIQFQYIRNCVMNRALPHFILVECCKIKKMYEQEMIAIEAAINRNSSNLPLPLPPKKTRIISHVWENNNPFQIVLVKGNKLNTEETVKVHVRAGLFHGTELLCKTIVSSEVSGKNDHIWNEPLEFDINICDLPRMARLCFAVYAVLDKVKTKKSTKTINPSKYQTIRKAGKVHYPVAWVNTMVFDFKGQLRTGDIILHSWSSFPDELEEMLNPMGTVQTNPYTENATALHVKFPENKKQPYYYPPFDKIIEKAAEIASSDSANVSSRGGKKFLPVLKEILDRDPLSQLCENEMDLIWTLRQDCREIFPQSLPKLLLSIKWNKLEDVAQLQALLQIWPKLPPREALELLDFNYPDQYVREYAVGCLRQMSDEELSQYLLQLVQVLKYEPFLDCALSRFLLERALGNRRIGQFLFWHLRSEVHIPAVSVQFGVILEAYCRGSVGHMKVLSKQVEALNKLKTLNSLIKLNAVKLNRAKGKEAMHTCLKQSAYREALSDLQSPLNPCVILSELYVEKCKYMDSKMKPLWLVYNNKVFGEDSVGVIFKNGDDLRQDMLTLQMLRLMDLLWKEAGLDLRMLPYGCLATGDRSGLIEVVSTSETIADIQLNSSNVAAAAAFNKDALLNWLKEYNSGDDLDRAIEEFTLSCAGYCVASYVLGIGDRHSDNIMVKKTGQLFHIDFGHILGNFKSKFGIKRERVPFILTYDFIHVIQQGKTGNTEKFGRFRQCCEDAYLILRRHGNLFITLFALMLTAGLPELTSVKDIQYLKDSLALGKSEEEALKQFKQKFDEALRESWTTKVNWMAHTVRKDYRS
Sequence of Phosphatidylinositol 4,5-bisphosphate 3-kinase catalytic subunit gamma isoform (P48736 whole entry, canonical isoform): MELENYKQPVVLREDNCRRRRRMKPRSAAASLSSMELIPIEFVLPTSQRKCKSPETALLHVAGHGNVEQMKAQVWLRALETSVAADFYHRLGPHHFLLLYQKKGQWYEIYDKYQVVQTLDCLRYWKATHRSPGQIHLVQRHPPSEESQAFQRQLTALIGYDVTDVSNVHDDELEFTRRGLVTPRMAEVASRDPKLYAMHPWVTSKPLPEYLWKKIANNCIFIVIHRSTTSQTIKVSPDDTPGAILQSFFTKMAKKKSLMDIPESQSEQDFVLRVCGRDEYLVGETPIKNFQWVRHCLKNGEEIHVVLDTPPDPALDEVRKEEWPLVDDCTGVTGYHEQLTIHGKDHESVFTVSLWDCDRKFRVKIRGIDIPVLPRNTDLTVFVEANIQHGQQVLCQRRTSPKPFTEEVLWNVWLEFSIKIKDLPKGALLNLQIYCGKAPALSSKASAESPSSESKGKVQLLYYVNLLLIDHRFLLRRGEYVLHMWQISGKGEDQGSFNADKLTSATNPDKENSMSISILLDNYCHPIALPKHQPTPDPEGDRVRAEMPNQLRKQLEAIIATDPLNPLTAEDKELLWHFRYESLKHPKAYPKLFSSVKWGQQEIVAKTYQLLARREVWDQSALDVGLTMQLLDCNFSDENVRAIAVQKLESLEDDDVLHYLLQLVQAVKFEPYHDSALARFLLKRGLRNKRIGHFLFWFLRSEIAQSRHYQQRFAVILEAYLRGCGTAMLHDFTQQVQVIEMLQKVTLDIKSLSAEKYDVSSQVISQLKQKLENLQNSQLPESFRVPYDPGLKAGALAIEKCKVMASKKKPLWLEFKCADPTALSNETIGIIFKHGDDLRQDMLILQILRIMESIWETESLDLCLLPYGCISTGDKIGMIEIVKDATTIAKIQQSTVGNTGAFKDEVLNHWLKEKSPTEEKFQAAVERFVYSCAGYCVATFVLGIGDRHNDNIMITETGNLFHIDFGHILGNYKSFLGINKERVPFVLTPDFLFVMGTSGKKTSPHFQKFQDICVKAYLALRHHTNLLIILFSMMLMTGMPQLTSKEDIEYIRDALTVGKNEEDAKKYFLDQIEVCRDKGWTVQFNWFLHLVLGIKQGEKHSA

For `COc1ccc(-c2cc3c(-c4ccncc4)ncnc3s2)cn1`, the 50% inhibitory concentration (IC50) in data set [1] turned out to be 1230 nM.
As to `O=S(=O)(Nc1cc(-c2cc3c(-c4ccncc4)ncnc3s2)cnc1Cl)c1ccc(F)cc1`, the Ratio IC50 in the data set filed under Homo sapiens was found to be 146. Moreover, the IC50 in data set [1] is 0.3 nM; in data set [2], 43.7 nM.
As for `COc1ncc(-c2cc3c(-c4ccncc4)ncnc3s2)cc1NS(C)(=O)=O`, the IC50 in data set [1] is 43.1 nM.
For `COc1ncc(-c2ccc3ncnc(-c4ccncc4)c3c2)cc1NS(=O)(=O)c1ccc(F)cc1F`, the Ratio IC50 in the data set listed under Homo sapiens was found to be 2.1. The IC50 in [1] came to 0.095 nM; in [2], 0.2 nM.
The matching figures for `COc1ncc(-c2cc3c(-c4ccncc4)ncnc3s2)cc1NS(=O)(=O)c1ccc(Cl)s1`: 52, 1.3 nM and 67.9 nM.
With `COc1ncc(-c2ccc3nccc(-c4ccncc4)c3c2)cc1NS(=O)(=O)c1ccc(F)cc1F`, in the data set filed under Homo sapiens, the Ratio IC50 stood at 7.5. In addition, the concentration for half-maximal inhibition (IC50) is 0.1 nM in [1] and 0.75 nM in [2].
As to `COc1ncc(-c2ccc3nc(N)nc(-c4ccncc4)c3c2)cc1NS(=O)(=O)c1ccc(F)cc1F`, in the data set filed under Homo sapiens, the Ratio IC50 stood at 4.1. Moreover, the IC50 is 0.07 nM in [1] and 0.29 nM in data set [2].
As for `COc1ncc(-c2cc3c(-c4ccncc4)ccnc3cn2)cc1NS(=O)(=O)c1ccc(F)cc1F`, the Ratio IC50 in the data set filed under Homo sapiens is 3. In addition, the half-maximal inhibitory concentration (IC50) was 1.02 nM in data set [1] and 3.04 nM in data set [2].
Consider `COc1ncc(-c2cc3c(-c4ccncc4)ncnc3s2)cc1NS(=O)(=O)c1ccc(C(F)(F)F)cc1`, for which the midpoint of inhibition in [1], the IC50, lay at 17 nM.
Still for that read-out and setting: the figure for `COc1ncc(-c2sc3ncnc(-c4ccncc4)c3c2C)cc1NS(=O)(=O)c1ccc(F)cc1F` is 72.3 nM.
With `COc1ncc(-c2ccc3nncc(-c4ccncc4)c3c2)cc1NS(=O)(=O)c1ccc(F)cc1F`, in the data set filed under Homo sapiens, the Ratio IC50 was 80. Moreover, the 50% inhibitory concentration (IC50) is 0.27 nM in [1] and 21.6 nM in [2].
`O=S(=O)(Nc1cc(-c2cc3c(-c4ccncc4)ncnc3s2)cnc1Cl)c1ccc(F)cc1F`: in data set [3], the Papp A→B at 1.5 h, 10 µM came to 4.8 ×10⁻⁶ cm/s. Further, the Ratio IC50 in the data set filed under Homo sapiens amounted to 233. In addition, the Papp B→A at 1.5 h, 10 µM in data set [4] was 6.9 ×10⁻⁶ cm/s. Moreover, the concentration for half-maximal inhibition (IC50) in the data set on A549 is 8440 nM; in the data set on SK-OV-3 it was 5200 nM; in [6], 2940 nM; in data set [7], 3.1 nM; in the data set on NCI-H1975 it was 2200 nM; in [8] it was 3.6 nM. The half-maximal inhibitory concentration (IC50) came to 0.23 nM in [1]; 4430 nM in the data set with U-87 MG; 10.2 nM in [9]; 1520 nM in the data set on T47D; 53.6 nM in [2]. Besides, in data set [5], the Papp at 5 h amounted to 7 ×10⁻⁶ cm/s. In addition, the efflux ratio in data set [10] turned out to be 1.4.
In the case of `COc1ncc(-c2cc3c(-c4ccncc4)ncnc3s2)cn1`, in [1], half-maximal inhibition (IC50) was put at 3490 nM.
As for `O=S(=O)(Nc1cc(-c2cc3c(-c4ccncc4)ncnc3s2)cnc1Cl)c1ccc(Cl)s1`, the Ratio IC50 in the data set listed under Homo sapiens was 172. The IC50 in data set [1] was 0.15 nM; in data set [2], 25.8 nM.
The like results for `COc1ncc(-c2cc3c(-c4ccncc4)ncnc3s2)cc1NS(=O)(=O)c1ccc(C#N)cc1` were, in that order, 100, 3.6 nM and 363 nM.
For the compound `COc1ncc(-c2cc3c(-c4ccncc4)ncnc3s2)cc1NS(=O)(=O)c1ccc(F)cc1F`, the apparent permeability from apical to basolateral (Papp A→B) at 1.5 h, 10 µM in data set [3] was found to be 5.6 ×10⁻⁶ cm/s. For the same compound, the Ratio IC50 in the data set filed under Homo sapiens was found to be 105. For the same compound, the apparent permeability from basolateral to apical (Papp B→A) at 1.5 h, 10 µM in data set [4] is 4.5 ×10⁻⁶ cm/s. The concentration for half-maximal inhibition (IC50) amounted to 3180 nM in the data set with A549; 3740 nM with SK-OV-3; 420 nM in [6]; 13.3 nM in data set [7]; 1070 nM with NCI-H1975; 22.5 nM in [8]. Besides, the IC50 in data set [1] came to 2.07 nM; with U-87 MG, 4400 nM; in data set [9], 21.1 nM; in the data set on T47D, 660 nM; in data set [2] it was 218 nM; in data set [11], 84.6 nM. For the same compound, the Papp at 5 h in [5] was found to be 8 ×10⁻⁶ cm/s. The efflux ratio in data set [10] is 0.8.
On to `COc1ncc(-c2cnc3nc(N)nc(-c4ccncc4)c3c2)cc1NS(=O)(=O)c1ccc(F)cc1F`, for which, in the data set filed under Homo sapiens, the Ratio IC50 worked out at 0.52.
As to `COc1ncc(-c2cnc3nccc(-c4ccncc4)c3c2)cc1NS(=O)(=O)c1ccc(F)cc1F`, in the data set filed under Homo sapiens, the Ratio IC50 was 1.9. Moreover, the figures for the IC50 in data set [1] and in data set [2] were 34.7 nM and 66.7 nM, respectively.
For the compound `COc1ncc(-c2cc3c(-c4ccncc4)ncnc3s2)cc1F`, the IC50 in [1] is greater than 2500 nM.
Consider `COc1ncc(-c2cnc3ncnc(-c4ccncc4)c3c2)cc1NS(=O)(=O)c1ccc(F)cc1F`, for which the Ratio IC50 in the data set listed under Homo sapiens stood at 1.2. In addition, the half-inhibitory concentration (IC50) is 51.7 nM in [1] and 62.3 nM in data set [2].
The matching figures for `Cc1ncc(-c2cc3c(-c4ccncc4)ncnc3s2)cc1NS(=O)(=O)c1ccc(F)cc1F`: 203, 1.7 nM and 345 nM.

Usually IC50 stands for the midpoint of a concentration-inhibition curve. A word on the Papp A→B: it is how fast a substance crosses the layer from the apical side. The Papp B→A is how fast a substance crosses the layer from the basolateral side. The term efflux ratio denotes the permeability from basolateral to apical divided by that in the opposite direction, in the common usage.
